Inconclusive results are not listed.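 How the source made its calls, unless noted: active means viability increase at or above a cutoff of the median across tested compounds plus 3 SD (cut at about 8.5% in these data, passing the limit was not always enough); inconclusive means some gains above the cutoff, reason not given; inactive means the rest.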
What was measured:
[1] = S. cerevisiae growth inhibition in permissive medium (OD615), pilot counter-assay for S. cerevisiae lifespan shortening project, permissive growth control (AID 705;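 active means growth inhibition above 25% in both replicates, a cutoff set 3 SD above the mean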); details: OD615, 24 h, at 10 µM, active compounds read high
In short: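 Test system: Saccharomyces cerevisiae strain carrying genetically modified DeaD replicative-lifespan system; buffer or medium: SC raffinose/galactose permissive medium; dosing: one dose 10 µM, DMSO 0.25% final; times: 24 h exposure, 30 °C; measured by: OD at 615 nm; read-out basis: growth inhibition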

[2] = S. cerevisiae growth inhibition in restrictive medium, OD615, pilot screen, restrictive growth control, yeast lifespan reduction project (AID 706;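 active means growth inhibition above a set limit, 3 SD over mean compound inhibition, in both replicates, cut at about 43% in these data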;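 further: modified DeaD lifespan yeast strain shifted to restrictive glucose medium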); details: OD615, 48 h, at 10 µM, active compounds read high
In short: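 material = engineered S. cerevisiae DeaD strain | buffer or medium = glucose-based CSMM-D restrictive medium | dosing = one concentration, 10 µM final, 0.25% DMSO | schedule = 4 h pre-growth plus 48 h compound exposure, 30 °C | detection = OD615 absorbance reading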

[3] = doxorubicin toxicity protection in MRP-1 cells – H69AR cells, CellTiter-Glo, duplicate, MRP-1 activator project, pilot screen (AID 807); details: H69AR viability with doxorubicin, CellTiter-Glo luminescence; at 10 µM; active compounds read high;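 further: compound pretreatment 18-22 h then 72 h combined with doxorubicin; 0% = doxorubicin alone and 100% = vehicle without doxorubicin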
[4] = viability of HCT116 without oncogenic beta-catenin – human colon tumor cells, pilot screen (AID 823;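 active means cell viability at or below a set limit in both duplicate runs, the limit being the all-compound median minus 4 SD, cut at about 23% in these data, passing the limit was not always enough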;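 further: 0% = wells killed by 20 µM Hyamine and 100% = untreated DMSO cell wells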); details: HCT116 beta-catenin knockout viability, CellTiter-Glo, 60 h; at 10 µM; active compounds read low
[5] = viability of PTEN-null HCT116 cells – cell-based, HCT116 clonal line, CellTiter-Glo, pilot screen (AID 824;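 active means viability at or below 27.92% in each of two runs, the all-compound median minus 4 SD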;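 further: 0% = 20 µM Hyamine control and 100% = vehicle cell control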); details: HCT116 PTEN-deleted viability, 60 h, at 10 µM, active compounds read low
[6] = RAM pathway blockade in budding yeast – dse1pr::URA3 reporter, 5-FOA selection, pilot screen (AID 869;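 active means inhibition over a set limit, the all-compound mean plus 3 SD, in both replicate runs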;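 further: 0% = DMSO wells with no growth and 100% = 10 µM 1-NA-PP1 with full growth; RAM network block rescues cells from 5-FOA so hits raise OD615 growth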); details: S. cerevisiae dse1pr::URA3 5-FOA growth, OD615, 2 d; at 10 µM; active compounds read high; strain carries analog-sensitive mutant Cbk1 kinase
[7] = RAM signaling pathway blockade in yeast – S. cerevisiae, Pdr1DBD-CYC8 efflux-inhibited sensitized strain, primary screen (AID 1298;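 active means RAM network inhibition above 8.4% in each of two replicates, 3 SD over the compound average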;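 further: 0% = DMSO untreated cells without growth and 100% = 10 µM 1-NA-PP1 full growth; higher means more yeast growth rescued from 5-FOA killing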); details: S. cerevisiae cbk1-as DSE1-URA3 strain, 5-FOA growth OD615, 2 d; at 50 µM; active compounds read high

CCOC(=O)c1[nH]c(C)c(C(=O)NC(C)CC)c1C (configuration not stated)
inactive: growth inhibition [1] 2.05% | growth inhibition [2] -0.41% | viability increase [3] 1.35% | viability [4] 103% | viability [5] 99.7% | inhibition [6] 1.21% | RAM network inhibition [7] 0.93%

Cc1nnc(NC(=O)CSc2nc3c(c(=O)n2CCc2ccccc2)SC(C)C3)s1 (configuration not stated)
inactive: growth inhibition [1] -9.82% | growth inhibition [2] -15.6% | viability increase [3] 0.33% | viability [4] 101% | viability [5] 103% | inhibition [6] 3.13% | RAM network inhibition [7] 6.06%

CCOc1cccc2sc(NC(=O)c3ccc(Br)s3)nc12
inactive: growth inhibition [1] -25.6% | growth inhibition [2] -9.82% | viability increase [3] -3.55% | viability [4] 65.4% | viability [5] 58% | inhibition [6] 2.42% | RAM network inhibition [7] 4.63%

Cc1ccc(/C(O)=C2\C(=O)C(=O)N(CCN(C)C)C2c2ccccc2F)cc1 (configuration not stated)
inactive: growth inhibition [1] -10.5% | growth inhibition [2] -5.25% | viability increase [3] -2.92% | viability [4] 88.3% | viability [5] 87.1% | inhibition [6] -0.9% | RAM network inhibition [7] -1.02%

CC(Oc1ccc(Cl)cc1Cl)C(=O)Nc1ccncc1 (configuration not stated)
inactive: growth inhibition [1] -13.3% | growth inhibition [2] -9.66% | viability increase [3] -6.03% | viability [4] 54.9% | viability [5] 54.2% | inhibition [6] 1.19% | RAM network inhibition [7] 2.04%

O=C(CCCn1c(=O)[nH]c2ccccc2c1=O)N1CCN(c2ccccn2)CC1
inactive: growth inhibition [1] -3.37% | growth inhibition [2] -16.9% | viability increase [3] -3.43% | viability [4] 98.3% | viability [5] 96.2% | inhibition [6] 2.37% | RAM network inhibition [7] 3.32%

COCCCNC(=O)CN(c1ccc(Cl)c(Cl)c1)S(C)(=O)=O
inactive: growth inhibition [1] 0.93% | growth inhibition [2] -7.01% | viability increase [3] -1.44% | viability [4] 99.4% | viability [5] 101% | inhibition [6] 0.96% | RAM network inhibition [7] -0.77%

CC(C)CCNC(=O)c1ccc2c(c1)N(Cc1ccccc1)C(=O)CS2=O (configuration not stated)
inactive: growth inhibition [1] -0.755% | growth inhibition [2] 4.24% | viability increase [3] 1.95% | viability [4] 104% | viability [5] 94% | inhibition [6] 0.275% | RAM network inhibition [7] 1.41%

CCCC(=O)C1C(=O)CC(C)(C)C(c2cc(C)no2)C1=O (configuration not stated)
inactive: growth inhibition [1] -22.4% | growth inhibition [2] -12.9% | viability increase [3] 0.5% | viability [4] 103% | viability [5] 98.7% | inhibition [6] -0.1% | RAM network inhibition [7] -1.09%

CCc1ccc(N2C(=O)c3sc4nnc(C)c(=O)n4c3C2=O)cc1
inactive: growth inhibition [1] -19.9% | growth inhibition [2] -7.66% | viability increase [3] -1% | viability [4] 87.9% | viability [5] 76.9% | inhibition [6] 1.4% | RAM network inhibition [7] 0.21%

Cc1cc(C)c2c(=O)[nH]c(SCC(=O)N3CCCCC3)nc2n1
inactive: growth inhibition [1] -12.1% | growth inhibition [2] -6.02% | viability increase [3] -0.84% | viability [4] 93.1% | viability [5] 101% | inhibition [6] 0.535% | RAM network inhibition [7] 2.3%

Cc1cc(C)n(/N=C/c2cccc(O)c2)c(=O)c1C(N)=O
inactive: growth inhibition [1] -22.8% | growth inhibition [2] -22.5% | viability increase [3] 1.95% | viability [4] 99.7% | viability [5] 100% | inhibition [6] 0.485% | RAM network inhibition [7] 4.4%

CC1=CS/C(=C(/C#N)C(=O)NCc2ccco2)N1c1ccccc1
inactive: growth inhibition [1] -0.435% | growth inhibition [2] -4.64% | viability increase [3] -2.99% | viability [4] 117% | viability [5] 97.6% | inhibition [6] 2.08% | RAM network inhibition [7] 1.49%

Cc1cc(C)nc(N(C#N)Cc2ccccc2Cl)n1
inactive: growth inhibition [1] -8.69% | growth inhibition [2] 4.5% | viability increase [3] -3.71% | viability [4] 99.7% | viability [5] 95.5% | inhibition [6] 1.48% | RAM network inhibition [7] -0.21%

Cc1cnc(NC(=O)c2ccc(-c3nc4ccccc4s3)o2)s1
inactive: growth inhibition [1] -7.12% | growth inhibition [2] 10.2% | viability increase [3] -3.16% | viability [4] 98.1% | viability [5] 96.3% | inhibition [6] 0.165% | RAM network inhibition [7] 0.78%

O=C(CCS(=O)(=O)c1cccc2nonc12)NC1CCCCCC1
inactive: growth inhibition [1] -7.86% | growth inhibition [2] -9.46% | viability increase [3] -4.43% | viability [4] 86.7% | viability [5] 84.5% | inhibition [6] 0.855% | RAM network inhibition [7] 0.93%

Cc1ccccc1Cn1c(CN2CCN(c3ccc(F)cc3)CC2)nc2c1c(=O)n(C)c(=O)n2C
inactive: growth inhibition [1] -12.2% | growth inhibition [2] -17.1% | viability increase [3] -3.7% | viability [4] 94.4% | viability [5] 92.2% | inhibition [6] 2.51% | RAM network inhibition [7] 7.93%

C=CCn1c(=O)/c(=C/c2cc(OC)c(OC)c(OC)c2)s/c1=C(/C#N)c1nc2ccccc2n1C
inactive: growth inhibition [1] -4.25% | growth inhibition [2] 8.29% | viability increase [3] -3.61% | viability [4] 46.3% | viability [5] 50.9% | inhibition [6] 3.67% | RAM network inhibition [7] 4.52%

COc1nc(NCCC2=CCCCC2)nc(OC)n1
inactive: growth inhibition [1] -12.2% | growth inhibition [2] 2.74% | viability increase [3] 2.72% | viability [4] 98.6% | viability [5] 99.4% | inhibition [6] 0.235% | RAM network inhibition [7] 3.01%

CC(=O)NC(CCS(C)(=O)=O)C(=O)Nc1cc(Cl)ccc1Cl (configuration not stated)
inactive: growth inhibition [1] -14.6% | growth inhibition [2] -17.2% | viability increase [3] 0.37% | viability [4] 105% | viability [5] 92% | inhibition [6] 2.08% | RAM network inhibition [7] 2.67%

CC(C)C(NS(=O)(=O)c1ccc2c(c1)oc(=O)n2C)C(=O)N1CCN(C2CCCCC2)CC1 (configuration not stated)
inactive: growth inhibition [1] -2.87% | growth inhibition [2] -9.46% | viability increase [3] -3.02% | viability [4] 106% | viability [5] 95.6% | inhibition [6] 0.14% | RAM network inhibition [7] 6.54%

CCc1ccc(NC(=O)C2CC=CCC2C(=O)O)cc1 (configuration not stated)
inactive: growth inhibition [1] 6.68% | growth inhibition [2] 5.45% | viability increase [3] 0.72% | viability [4] 98.1% | viability [5] 98.9% | inhibition [6] -0.5% | RAM network inhibition [7] 4.12%

Cn1c(=O)oc2cc(S(=O)(=O)N3CCC(C(=O)N4CCN(c5ccccc5)CC4)CC3)ccc21
inactive: growth inhibition [1] 0.31% | growth inhibition [2] 3.94% | viability increase [3] -2.78% | viability [4] 94.6% | viability [5] 93.1% | inhibition [6] -0.21% | RAM network inhibition [7] 7.13%

OC1CCN(c2c3c(nc4cc(-c5cccc(F)c5)nn24)CCCC3)CC1
inactive: growth inhibition [1] 2.2% | growth inhibition [2] -11.2% | viability increase [3] -6.47% | viability [4] 73.8% | viability [5] 65% | inhibition [6] 2.02% | RAM network inhibition [7] 9.14%

O=C(c1ccccc1)N1CCN(C2CC(=O)N(CCc3ccccc3)C2=O)CC1 (configuration not stated)
inactive: growth inhibition [1] -3.21% | growth inhibition [2] 4.64% | viability increase [3] 1.3% | viability [4] 96.8% | viability [5] 100% | inhibition [6] 2.52% | RAM network inhibition [7] 4.98%

Cc1cc(NC(=O)CSc2nnc(Cn3c(=O)sc4ccccc43)n2-c2ccccc2C)no1
inactive: growth inhibition [1] -0.97% | growth inhibition [2] -2.43% | viability increase [3] -1.05% | viability [4] 89% | viability [5] 87% | inhibition [6] 1.27% | RAM network inhibition [7] 7.59%

COc1ccc(C(=O)c2cn[nH]c2-c2cc(Cl)ccc2O)cc1
inactive: growth inhibition [1] 3.93% | growth inhibition [2] 4.28% | viability increase [3] -1.77% | viability [4] 87.7% | viability [5] 78.7% | inhibition [6] 1.17% | RAM network inhibition [7] 3.53%

CN(C)S(=O)(=O)c1ccc(C(=O)Nc2ccc(OCC(=O)N3CCOCC3)cc2)cc1
inactive: growth inhibition [1] 0.98% | growth inhibition [2] -1.1% | viability increase [3] -1.5% | viability [4] 97.7% | viability [5] 97.9% | inhibition [6] 2.33% | RAM network inhibition [7] 0.86%

CSc1ccc(S(=O)(=O)Nc2ccc3c(c2)OCCO3)cc1
inactive: growth inhibition [1] -3.2% | growth inhibition [2] -11% | viability increase [3] -3.95% | viability [4] 62.2% | viability [5] 71.9% | inhibition [6] 1.67% | RAM network inhibition [7] -0.87%

c1ccc(Cn2c(CSc3nnnn3-c3ccccc3)nc3ccccc32)cc1
inactive: growth inhibition [1] 0.645% | growth inhibition [2] 5.56% | viability increase [3] -2.93% | viability [4] 96.3% | viability [5] 95% | inhibition [6] 1.48% | RAM network inhibition [7] 5.11%

O=C(NCc1ccco1)C1CCN(c2nc3ccccc3n2Cc2ccc(F)cc2)CC1
inactive: growth inhibition [1] -6.36% | growth inhibition [2] -0.175% | viability increase [3] -5.61% | viability [4] 78.1% | viability [5] 73.9% | inhibition [6] 0.41% | RAM network inhibition [7] 7.12%

Cc1ccc2c(c1)N(CCCC(=O)NCCCN1CCCC1=O)C(=O)CO2
inactive: growth inhibition [1] -11.1% | growth inhibition [2] -13.3% | viability increase [3] -2.09% | viability [4] 98.2% | viability [5] 94% | inhibition [6] 1.64% | RAM network inhibition [7] 1.27%

COC(=O)C1CCN(C(c2cc(OC)c(OC)c(OC)c2)c2sc3nc(C)nn3c2O)CC1 (configuration not stated)
inactive: growth inhibition [1] -10.8% | growth inhibition [2] -17.2% | viability increase [3] -1.81% | viability [4] 102% | viability [5] 93% | inhibition [6] 2.08% | RAM network inhibition [7] 3.91%

Cc1ccc(-c2nc3cnccn3c2Nc2ccccc2)o1
inactive: growth inhibition [1] 0.205% | growth inhibition [2] 14.9% | viability increase [3] -0.77% | viability [4] 91.2% | viability [5] 84.3% | inhibition [6] 0.995% | RAM network inhibition [7] 1.9%

CC1(C)Cc2c(sc3nc(-c4cccs4)n(N)c(=O)c23)CO1
inactive: growth inhibition [1] -10.5% | growth inhibition [2] 18.5% | viability increase [3] -6.5% | viability [4] 42.1% | viability [5] 45.5% | inhibition [6] 0.19% | RAM network inhibition [7] 1.7%

Cc1cccc(N2C(=O)SC(N(CC(=O)O)c3cccc(C)c3)C2=O)c1 (configuration not stated)
inactive: growth inhibition [1] -12.5% | growth inhibition [2] 15.6% | viability increase [3] -3.96% | viability [4] 103% | viability [5] 99.1% | inhibition [6] 1.24% | RAM network inhibition [7] 5.06%

From PubChem BioAssay
